From ChEMBL document CHEMBL1156149, “Cyclic sulfones as novel P3-caps for hepatitis C virus NS3/4A (HCV NS3/4A) protease inhibitors: synthesis and evaluation of inhibitors with improved potency and pharmacokinetic profiles” (J Med Chem, 2010)

What was measured:
[1] = Ratio of plasma concentration in monkey at 3 mg/kg, po after 8 hrs to EC90 for Hepatitis C virus; type: ADME, organism-based; parameters: dose 3 mg/kg, route oral; conditions: in vivo
[2] = Inhibition of HCV NS3/4A protease; parameters: species or system Hepacivirus hominis
Hepatitis C virus = assay: Antiviral activity against Hepatitis C virus infected in human hepatoma cells assessed as inhibition of viral replication; type: functional, organism-based, Hepacivirus hominis
[3] = AUC (0 to 24 hrs) in monkey at 3 mg/kg, po; type: ADME, organism-based, Macaca mulatta; parameters: time < 24 hr, dose 3 mg/kg, route oral; conditions: rhesus monkey, plasma
[4] = Plasma concentration in monkey at 3 mg/kg, po after 8 hrs; type: ADME, organism-based, Macaca mulatta; parameters: dose 3 mg/kg, route oral; conditions: rhesus monkey
[5] = AUC in rat at 10 mg/kg; type: ADME, organism-based; parameters: dose 10 mg/kg; conditions: plasma
Method in brief: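 Rats were given compound orally at 10 mg/kg in 0.4% methylcellulose in water. Blood was sampled periodically and pooled (rapid rat protocol). Plasma exposure was reported as AUC(0-6h) in μM h.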

[6] = AUC in monkey at 3 mg/kg; type: ADME, organism-based, Macaca mulatta; parameters: dose 3 mg/kg; conditions: rhesus monkey, plasma
Method in brief: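 Oral dosing of monkeys at 3 mpk, with compound suspended in 0.4% methylcellulose. Exposure was reported as plasma AUC(0-24h) in μM h. Plasma concentration at 8 h was also taken and expressed as a ratio to cellular EC90.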

[7] = Bioavailability in monkey at 3 mg/kg; type: ADME, organism-based, Macaca mulatta; conditions: rhesus monkey, in vivo
[8] = AUC (0 to 6 hrs) in rat at 10 mg/kg, po; type: ADME, organism-based; parameters: time < 6 hr, dose 10 mg/kg, route oral; conditions: plasma
Method in brief: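 Rats dosed orally at 10 mg/kg in 0.4% methylcellulose in water, in a rapid rat protocol. Blood was withdrawn periodically and pooled, and plasma AUC was calculated over the stated interval.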

SMILES | Ki [2] | EC90 (Hepatitis C virus) | further results
CCC[C@H](NC(=O)[C@@H]1C2C(CN1C(=O)[C@@H](NC(=O)NC1([C@H]3CCCS3(=O)=O)CCCCC1)C1(C)CCCCC1)C2(C)C)C(=O)C(=O)NC1CC1 (single isomer, unassigned) | 2 nM | 20 nM | Ratio [1]: 47; AUC(0-t) at 24 h [3]: 20.8 µM·h; concentration at 8 h [4]: 934 nM
CC(C)(C)NC(=O)N[C@H](C(=O)N1C[C@H]2[C@@H]([C@H]1C(=O)NC(CC1CCC1)C(=O)C(N)=O)C2(C)C)C(C)(C)C (some centres undefined) [BOCEPREVIR] | 14 nM | – | EC90 (Hepatitis C virus; read-out: EC90): 350 nM; AUC [5]: 1.52 µM·h; AUC [6]: 0.12 µM·h; bioavailability [7]: 4%; AUC(0-t) at 24 h [3]: 0.12 µM·h
CCC[C@H](NC(=O)[C@@H]1[C@H]2[C@@H](CN1C(=O)[C@@H](NC(=O)NC1([C@H]3CCCCS3(=O)=O)CCCCC1)C1(C)CCCCC1)C2(C)C)C(=O)C(=O)NC1CC1 | 7 nM | 50 nM | –
CCCC[C@H](NC(=O)[C@@H]1C2C(CN1C(=O)[C@@H](NC(=O)NC1([C@H]3CCCS3(=O)=O)CCCCC1)C1(C)CCCCC1)C2(C)C)C(=O)C(=O)NC1CC1 (single isomer, unassigned) | 3 nM | 20 nM | Ratio [1]: 37; AUC(0-t) at 24 h [3]: 9 µM·h; concentration at 8 h [4]: 742 nM
C=CCNC(=O)C(=O)[C@H](CCC)NC(=O)[C@@H]1C2C(CN1C(=O)[C@@H](NC(=O)NC1([C@H]3CCCCS3(=O)=O)CCCCC1)C(C)(C)C)C2(C)C (single isomer, unassigned) | 3 nM | 30 nM | –
CCC[C@H](NC(=O)[C@@H]1C2C(CN1C(=O)[C@@H](NC(=O)NC1([C@H]3CCCS3(=O)=O)CCCCC1)C(C)(C)C)C2(C)C)C(=O)C(=O)NC1CC1 (single isomer, unassigned) | 4 nM | 20 nM | –
C=CCNC(=O)C(=O)[C@H](CCCC)NC(=O)[C@@H]1C2C(CN1C(=O)[C@@H](NC(=O)NC1([C@H]3CCCS3(=O)=O)CCCCC1)C(C)(C)C)C2(C)C (single isomer, unassigned) | 3 nM | 30 nM | AUC(0-t) at 24 h [3]: 2.2 µM·h
C=CCNC(=O)C(=O)[C@H](CCC1CC1)NC(=O)[C@@H]1[C@H]2[C@@H](CN1C(=O)[C@@H](NC(=O)NC1([C@H]3CCCCS3(=O)=O)CCCCC1)C(C)(C)C)C2(C)C | 4 nM | 40 nM | –
CCCC[C@H](NC(=O)[C@@H]1C2C(CN1C(=O)[C@@H](NC(=O)NC1([C@@H]3CCS3(=O)=O)CCCCC1)C(C)(C)C)C2(C)C)C(=O)C(=O)NC1CC1 (single isomer, unassigned) | 5 nM | 120 nM | –
CC1(NC(=O)N[C@H](C(=O)N2C[C@@H]3[C@H]([C@H]2C(=O)NC(CC2CCC2)C(=O)C(N)=O)C3(C)C)C(C)(C)C)CCCCC1 (some centres undefined) | 9 nM | – | EC90 (Hepatitis C virus; read-out: EC90): 200 nM
CC1(C)C2CN(C(=O)[C@@H](NC(=O)NC3([C@H]4CCCCS4(=O)=O)CCCCC3)C(C)(C)C)[C@H](C(=O)N[C@@H](CCC3CC3)C(=O)C(=O)NC3CC3)C21 (single isomer, unassigned) | 6 nM | 40 nM | –
CCC[C@H](NC(=O)[C@@H]1[C@H]2[C@@H](CN1C(=O)[C@@H](NC(=O)NC1([C@H]3CCCCS3(=O)=O)CCCCC1)C(C)(C)C)C2(C)C)C(=O)C(=O)NC1CC1 | 12 nM | 40 nM | –
CCCC[C@H](NC(=O)[C@@H]1C2C(CN1C(=O)[C@@H](NC(=O)NC1([C@H]3CCCS3(=O)=O)CCCCC1)C(C)(C)C)C2(C)C)C(=O)C(=O)NC1CC1 (single isomer, unassigned) | 4 nM | 20 nM | Ratio [1]: 0.5; AUC(0-t) at 24 h [3]: 0.4 µM·h; AUC(0-t) at 6 h [8]: 0.9 µM·h; concentration at 8 h [4]: 10 nM

More lines, main results first:

Ki [2] | EC90 (Hepatitis C virus) | SMILES | further results
10 nM | 60 nM | CCCC[C@H](NC(=O)[C@@H]1C2C(CN1C(=O)[C@@H](NC(=O)NC1([C@H]3CCS3(=O)=O)CCCCC1)C(C)(C)C)C2(C)C)C(=O)C(=O)NC1CC1 (single isomer, unassigned) | –
3 nM | 40 nM | CC1([C@H](NC(=O)NC2([C@H]3CCCS3(=O)=O)CCCCC2)C(=O)N2C[C@@H]3[C@H]([C@H]2C(=O)N[C@@H](CCC2CC2)C(=O)C(=O)NC2CC2)C3(C)C)CCCCC1 | Ratio [1]: 8; AUC(0-t) at 24 h [3]: 3.5 µM·h; concentration at 8 h [4]: 303 nM
6 nM | 35 nM | C=CCNC(=O)C(=O)C(CCC)NC(=O)[C@@H]1[C@H]2[C@@H](CN1C(=O)[C@@H](NC(=O)NC1([C@H]3CCCS3(=O)=O)CCCCC1)C(C)(C)C)C2(C)C (mixture of isomers) | –
11 nM | 60 nM | CCCC[C@H](NC(=O)[C@@H]1C2C(CN1C(=O)[C@@H](NC(=O)NC1([C@@H]3CCCCS3(=O)=O)CCCCC1)C(C)(C)C)C2(C)C)C(=O)C(=O)NC1CC1 (single isomer, unassigned) | –
4 nM | 35 nM | C=CCNC(=O)C(=O)[C@H](CCC1CC1)NC(=O)[C@@H]1C2C(CN1C(=O)[C@@H](NC(=O)NC1([C@H]3CCCS3(=O)=O)CCCCC1)C(C)(C)C)C2(C)C (single isomer, unassigned) | –
4 nM | 30 nM | CCCC[C@H](NC(=O)[C@@H]1C2C(CN1C(=O)[C@@H](NC(=O)NC1([C@@H]3CCCS3(=O)=O)CCCCC1)C(C)(C)C)C2(C)C)C(=O)C(=O)NC1CC1 (single isomer, unassigned) | –
4 nM | 40 nM | CC(C)(C)[C@H](NC(=O)NC1([C@H]2CCCS2(=O)=O)CCCCC1)C(=O)N1C[C@@H]2[C@H]([C@H]1C(=O)N[C@@H](CCC1CC1)C(=O)C(=O)NC1CC1)C2(C)C | –
12 nM | 60 nM | C=CCNC(=O)C(=O)[C@H](CCCC)NC(=O)[C@@H]1[C@H]2[C@@H](CN1C(=O)[C@@H](NC(=O)NC1([C@H]3CCCCS3(=O)=O)CCCCC1)C(C)(C)C)C2(C)C | –
10 nM | 50 nM | CCCC[C@H](NC(=O)[C@@H]1[C@H]2[C@@H](CN1C(=O)[C@@H](NC(=O)NC1([C@H]3CCCCS3(=O)=O)CCCCC1)C(C)(C)C)C2(C)C)C(=O)C(=O)NC1CC1 | –
8 nM | 100 nM | CCCC[C@H](NC(=O)[C@@H]1[C@H]2[C@@H](CN1C(=O)[C@@H](NC(=O)NC1([C@H]3CCCCS3(=O)=O)CCCCC1)C1(C)CCCCC1)C2(C)C)C(=O)C(=O)NC1CC1 | –
